Among the data in ChEMBL document CHEMBL1124857, “A radiotracer for mapping cholinergic neurons of the brain” (1990) are Dose and Dose/g values, retold here.

For test [1], the species on record is Mus musculus. The test can be described thus: Percentage dose injected in the whole brain of mouse was determined. Type of test: functional. The method in brief:
(§1)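 Female CD-1 mice (18–27 g; n = 4 or 5 per tracer) were given the tracer by tail-vein injection under ether anesthesia. Doses were 7.2–10.8 μCi of the 125I-labeled tracer or 5.0 μCi of the 3H-labeled tracer. Mice were killed 4 h later. Tissues were excised, weighed, and counted by gamma or liquid-scintillation counting. Values are % injected dose/g, or % dose in whole brain, normalized to a 25 g mouse.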

The subject of test [2] is Mus musculus. Briefly: Evaluated for the radiotracer concentration in cerebellum of mouse brain, 4 hr after intravenous injection. The class given is functional, organism-based. The method in brief:
as §1

Test [3] concerns Mus musculus. The test can be described thus: Evaluated for the radiotracer concentration in cerebral cortex of mouse brain, 4 hr after intravenous injection. The class given is functional, organism-based. The method in brief:
as §1

The test system of test [4] is Mus musculus. The test can be described thus: Evaluated for the radiotracer concentration in striatum of mouse brain, 4 hr after intravenous injection. Type of test: functional, organism-based. The method in brief:
as §1

The mark [5] stands for this setting: tested as the 125I-labelled form.

In the test listed under Mus musculus [1], `OC1Cc2cccc([125I])c2CC1N1CCC(c2ccccc2)CC1` (racemic) gave a Dose of 0.56%.

The compound `O[C@H]1Cc2cccc([125I])c2C[C@@H]1N1CCC(c2ccccc2)CC1` displayed a Dose in the test listed under Mus musculus [1] of 0.06%.

For `OC1CCCCC1N1CCC(c2ccccc2)CC1` (stereo unspecified), the Dose/g was found to be 0.1% with Mus musculus [2] (tested as the 3H-labelled form), 0.42% with Mus musculus [3] (tested as the 3H-labelled form) and 0.4% with Mus musculus [4] (tested as the 3H-labelled form).

Regarding `OC1Cc2cccc(I)c2CC1N1CCC(c2ccccc2)CC1` (racemic), the values for the Dose/g in the test on Mus musculus [2] (setting [5]), in the test with Mus musculus [3] (setting [5]) and in the test with Mus musculus [4] (setting [5]) were 0.2%, 1.17% and 3.29%, respectively.

In the case of `[3H]OC1CCCCC1N1CCC(c2ccccc2)CC1` (stereo unspecified), the Dose in the test listed under Mus musculus [1] was found to be 0.24%.

For `O[C@H]1Cc2cccc(I)c2C[C@@H]1N1CCC(c2ccccc2)CC1`, the Dose/g came to 0.06% with Mus musculus [2] (setting [5]), 0.12% in the test with Mus musculus [3] (setting [5]) and 0.26% in the test with Mus musculus [4] (setting [5]).

For the compound `O[C@@H]1Cc2cccc(I)c2C[C@H]1N1CCC(c2ccccc2)CC1`, the Dose in the test filed under Mus musculus [1] worked out at 1.03%. Further, the Dose/g with Mus musculus [2] is 0.23%; with Mus musculus [3] it was 2.56%; in the test on Mus musculus [4], 6.26%.
